Source: ChEMBL document CHEMBL1123985, “Oral absorption of cephalosporin antibiotics. 1. Synthesis, biological properties, and oral bioavailability of 7-(arylacetamido)-3-chloro cephalosporins in animals” (J Med Chem, 1988)
Values after ≈ are worked out from the molar mass of the structure shown.

Legend:
Haemophilus influenzae [1] = assay: Minimum inhibitory concentration against sens CL strain of Haemophilus influenzae; format: functional
Mus musculus [2] = assay: Efficacy against mouse infected ip with park strain of Streptococcus pneumoniae administered sc to 19-21-g random sex ICR mice at 1 hr and 5 hr; format: functional
In short: (§1)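 ICR mice, random sex, 19-21 g, challenged ip with 50-500 LC50 from a frozen organism pool; compound given sc or po at 1 and 5 h after challenge, five 2-fold dose levels, eight mice per level; ED50 derived.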

[3] = tested on: Staphylococcus epidermidis; assay: Minimum inhibitory concentration against 222 strain of Staphylococcus epidermidis; format: functional
Canis familiaris [4] = assay: Area under plasma concentration vs time curve observed in female mongrel dogs after, iv administration of single 15 mg/kg dose; format: ADME, organism-based, Canis lupus familiaris; set-up: dose 15 mg/kg, route intravenous; settings: dog, in vivo
In short: (§2)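 Six female mongrel dogs (14-23 kg) fasted overnight, bladder catheterized; single 15 mg/kg solution doses by stomach tube (in water, total 500 mL) or cephalic vein (saline or pH 6.0 NaCl/phosphate/acetate buffer). Plasma sampled at intervals; activity by disk-plate agar diffusion against E. coli MB 3804, standards in dog serum or buffer. AUC μg min/mL, mean ± SEM; BA from iv vs po AUC and urinary recovery.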

[5] = dose in urine (24-h urine excretion) in female mongrel dogs after, iv administration of single 15 mg/kg dose; format: ADME, organism-based, Canis lupus familiaris; set-up: dose 15 mg/kg, route intravenous; settings: dog
In short: (§3)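 Female mongrel dogs (n=6), bladder catheter; urine collected at intervals after single 15 mg/kg iv or oral solution dose, frozen; antibiotic activity by disk-plate agar diffusion against E. coli MB 3804 with standards in pH 6.0 buffer; percent of dose recovered in urine.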

Haemophilus influenzae [6] = assay: Minimum inhibitory concentration against res 76 strain of Haemophilus influenzae; format: functional
[7] = Oral bioavailability in Rhesus monkey; format: ADME, organism-based, Macaca mulatta; settings: in vivo
In short: (§4)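 Rhesus monkeys, adult males, six animals per compound, each given drug orally and iv; fasted overnight. Single 30 mg/kg solution doses, by nasogastric tube (in water) or saphenous vein (in isotonic lactated Ringer). Plasma sampled at intervals, frozen at -70 °C, antibacterial activity by microbiological assay. AUC in μg min/mL; oral bioavailability from oral vs iv AUC.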

Klebsiella pneumoniae = assay: Minimum inhibitory concentration against X68 strain of Klebsiella pneumoniae; format: functional
Mus musculus [8] = assay: Efficacy against mouse infected ip with park strain of Streptococcus pneumoniae administered po to 19-21-g random sex ICR mice at 1 hr and 5 hr; format: functional; in short: as §1
[9] = Oral bioavailability in mouse; format: ADME, organism-based; settings: in vivo
In short: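 Male Cox mice given water and liquid diet overnight; 20 mg/kg in saline (2 mg/mL) sc or orally; urine from collection cages plus bladder contents over 2 h; activity by agar well assay with Bacillus subtilis ATCC 6633. Bioavailability from percent dose excreted in urine after oral vs parenteral dosing.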

Staphylococcus aureus [10] = assay: Minimum inhibitory concentration against 3055 strain of Staphylococcus aureus
Staphylococcus aureus [11] = assay: Minimum inhibitory concentration against X1.1 strain of Staphylococcus aureus; format: functional
Klebsiella aerogenes = assay: Minimum inhibitory concentration against EB17 strain of Enterobacter aerogenes; format: functional
Mus musculus [12] = assay: Efficacy against mouse infected ip with C203 strain of Streptococcus pyogenes, administered po to 19-21-g random sex ICR mice at 1 hr and 5 hr; format: functional; in short: as §1
[13] = Area under plasma concentration vs time curve observed in Rhesus monkeys after, iv administration of single 30 mg/kg dose; format: ADME, organism-based, Macaca mulatta; set-up: dose 30 mg/kg, route intravenous; settings: rhesus monkey; in short: as §4
Escherichia coli = assay: Minimum inhibitory concentration against EC14 strain Escherichia coli; format: functional
Streptococcus pneumoniae [14] = assay: Minimum inhibitory concentration against Park strain of Streptococcus pneumoniae; format: functional
Mus musculus [15] = assay: Efficacy against mouse infected ip with 3055 strain of Staphylococcus aureus, administered po to 19-21-g random sex ICR mice at 1 hr and 5 hr; format: functional; in short: as §1
[16] = dose in urine (24-h urine excretion) in female mongrel dogs after, oral administration of single 15 mg/kg dose; format: ADME, organism-based, Canis lupus familiaris; set-up: dose 15 mg/kg, route oral; settings: dog; in short: as §3
Streptococcus pyogenes [17] = assay: Minimum inhibitory concentration against Streptococcus pyogenes C203; format: functional
Salmonella = assay: Minimum inhibitory concentration against X514 strain of Salmonella; format: functional
Mus musculus [18] = assay: Efficacy against mouse infected ip with C203 strain of Streptococcus pyogenes, administered sc to 19-21-g random sex ICR mice at 1 hr and 5 hr; format: functional; in short: as §1
[19] = Oral bioavailability in dog (female mongrel); format: ADME, organism-based, Canis lupus familiaris; settings: in vivo; in short: as §2
[20] = tested on: Staphylococcus epidermidis; assay: Minimum inhibitory concentration against Epil strain of Staphylococcus epidermidis; format: functional
Canis familiaris [21] = assay: Area under plasma concentration vs time curve observed in female mongrel dogs after, oral administration of single 15 mg/kg dose; format: ADME, organism-based, Canis lupus familiaris; set-up: dose 15 mg/kg, route oral; settings: dog, in vivo; in short: as §2
[22] = Area under plasma concentration vs time curve observed in Rhesus monkeys after oral administration of single 30 mg/kg dose; format: ADME, organism-based, Macaca mulatta; set-up: dose 30 mg/kg, route oral; settings: rhesus monkey; in short: as §4
Mus musculus [23] = assay: Efficacy against mouse infected ip with 3055 strain of Staphylococcus aureus, administered sc to 19-21-g random sex ICR mice at 1 hr and 5 hr; format: functional; in short: as §1
Staphylococcus aureus [24] = assay: Minimum inhibitory concentration against S13E strain of Staphylococcus aureus; format: functional
[25] = Minimum inhibitory concentration against N9 strain of Shigella sonnei; format: functional
Streptococcus pneumoniae [26] = assay: Minimum inhibitory concentration against park strain of Streptococcus pneumoniae
Streptococcus pyogenes [27] = assay: Minimum inhibitory concentration against C203 strain of Streptococcus pyogenes
Staphylococcus aureus [28] = assay: Minimum inhibitory concentration against V41 strain of Staphylococcus aureus; format: functional

O=C(Cc1csc2ccccc12)N[C@@H]1C(=O)N2C(C(=O)O)=C(Cl)CS[C@H]12
MIC (Haemophilus influenzae [1]): 1 µg/mL (≈ 2.45 µM)
ED50 (Mus musculus [2]): 14.8 mg/kg
MIC [3]: 0.25 µg/mL (≈ 0.611 µM)
AUC (Canis familiaris [4]): 29300 ng·h/mL
dose excreted [5]: 20%
MIC (Haemophilus influenzae [6]): 0.25 µg/mL (≈ 0.611 µM)
bioavailability [7]: 1.3%
MIC (Klebsiella pneumoniae): 128 µg/mL (≈ 313 µM)
ED50 (Mus musculus [8]): 36.2 mg/kg
bioavailability [9]: 47%
MIC (Staphylococcus aureus [10]): 0.25 µg/mL (≈ 0.611 µM)
MIC (Staphylococcus aureus [11]): 0.125 µg/mL (≈ 0.306 µM)
MIC (Klebsiella aerogenes): > 128 µg/mL
ED50 (Mus musculus [12]): 5.5 mg/kg
AUC [13]: 86800 ng·h/mL
MIC (Escherichia coli): 64 µg/mL (≈ 157 µM)
MIC (Streptococcus pneumoniae [14]): 0.125 µg/mL (≈ 0.306 µM)
ED50 (Mus musculus [15]): 1.51 mg/kg
dose excreted [16]: 1.5%
MIC (Streptococcus pyogenes [17]): 0.06 µg/mL (≈ 0.147 µM)
MIC (Salmonella): 128 µg/mL (≈ 313 µM)
ED50 (Mus musculus [18]): 3.8 mg/kg
bioavailability [19]: < 3%
MIC [20]: 1 µg/mL (≈ 2.45 µM)
AUC (Canis familiaris [21]): < 800 ng·h/mL
AUC [22]: 1170 ng·h/mL
ED50 (Mus musculus [23]): 0.62 mg/kg
MIC (Staphylococcus aureus [24]): 8 µg/mL (≈ 19.6 µM)
MIC [25]: 128 µg/mL (≈ 313 µM)
MIC (Streptococcus pneumoniae [26]): 0.06 µg/mL (≈ 0.147 µM)
MIC (Streptococcus pyogenes [27]): 0.06 µg/mL (≈ 0.147 µM)
MIC (Staphylococcus aureus [28]): 8 µg/mL (≈ 19.6 µM)
